Experimental data taken from PubChem BioAssay AID1747 (Sanford-Burnham Center for Chemical Genomics, 2009).

Test system: MDA-MB-435 + TRAIL, ATPlite cytotoxicity, 24 h
Assay: potentiation of TRAIL cytotoxicity in resistant cells, confirmation, cell-based, MDA-MB-435, ATPlite luminescence, 24 h (AID 1747)
Settings: stronger effect = higher value; for cytotoxicity: compound alone, no TRAIL
In short: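 Material: TRAIL-resistant human MDA-MB-435 cancer cells | Reagent: TRAIL at 30 ng/mL final | Dosing: Compound 1.25–5 µM final | Times: 4 h compound pretreatment, 24 h TRAIL, 37 °C | Detection: ATPlite luminescence reporting cellular ATP content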

[1] = compound plus TRAIL, at 1.25 µM

Row | Structure (SMILES) | cytotoxicity with TRAIL (at 5 µM) [%] | cytotoxicity (at 5 µM) [%] | cytotoxicity with TRAIL [1] [%] | cytotoxicity with TRAIL (compound plus TRAIL, at 2.5 µM) [%]
1 | CSc1nc(-c2ccc(C)cc2)nc(C(Cl)Cl)n1 | 71 | 0 | 43 | 60
2 | CCSc1nc(-c2ccccc2)nc(C(Cl)Cl)n1 | 73 | 0 | 28 | 45
3 | CSc1nc(-c2ccccc2)nc(C(Cl)Cl)n1 | 82 | 0 | 44 | 58
